For assay [1], the system named is Rattus norvegicus. The assay is described as follows: Ex vivo TXA2 ([…]) antagonist activity was determined for U-46,619 induced aggregation (dose ratio) after 3 hr of oral dosing (3 mg/kg) in the rat. The class given is functional. The method in brief:
(§1)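 Conscious rats (n = 6) dosed by oral gavage, then anesthetized and bled from the abdominal aorta at 1, 3 or 5 h. Platelet-rich plasma aggregated with U46619 before and after dosing to give a U46619 dose ratio. ">" values mark the maximum dose ratio achievable at the top U46619 concentration (1 × 10^-4 M).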

Assay [2] relates to Rattus norvegicus. The assay is described as follows: Ex vivo […] (TXA2 synthase) inhibitory activity after 5 hr of oral dosing (5 mg/kg) in the rat. The class given is functional. The gist of the method: (§2)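 Rats (n = 6) gavaged, anesthetized, aortic blood taken at 1, 3 or 5 h after dosing. A blood aliquot was challenged with collagen and TXB2 measured by radioimmunoassay; expressed as % inhibition of TXA2 synthase (±SEM).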

Assay [3] relates to Rattus norvegicus. Nature of the assay: Ex vivo […] (TXA2 synthase) inhibitory activity after 1 hr of oral dosing (3 mg/kg) in the rat. It is filed as functional. The method in brief:
as §2

In assay [4] the test system is Canis familiaris. The assay is described as follows: Ex vivo TXA2 ([…]) antagonist activity was determined for U-46,619 induced aggregation (dose ratio) after 24 hr of oral dosing (10 mg/kg) in the dog. It is filed as functional, Canis lupus familiaris. The gist of the method: (§3)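 Dogs (n = 4) dosed orally, blood sampled at 2, 5, 8 and 24 h. Platelet-rich plasma aggregated with U46619 plus a predetermined threshold ADP concentration (about 0.4–1.2 × 10^-6 M), compared before vs after dosing to give a U46619 dose ratio. ">" marks the maximum achievable ratio at top U46619 (1 × 10^-4 M).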

The test system of assay [5] is Rattus norvegicus. The assay is described as follows: Ex vivo […] (TXA2 synthase) inhibitory activity after 1 hr of oral dosing (1 mg/kg) in the rat. The class given is functional. The gist of the method:
as §2

For assay [6], the system named is Rattus norvegicus. The assay is described as follows: Ex vivo […] (TXA2 synthase) inhibitory activity after 1 hr of oral dosing (5 mg/kg) in the rat. The class given is functional. The gist of the method: as §2
Assay [7] relates to Canis familiaris. The assay is described as follows: Ex vivo TXA2 ([…]) antagonist activity was determined for U-46,619 induced aggregation (dose ratio) after 24 hr of oral dosing (1 mg/kg) in the dog. The class given is functional, Canis lupus familiaris. The method in brief:
as §3

For assay [8], the system named is Rattus norvegicus. The assay is described as follows: Ex vivo […] (TXA2 synthase) inhibitory activity after 3 hr of oral dosing (1 mg/kg) in the rat. It is filed as functional. The method in brief: as §2
Assay [9] deals with Rattus norvegicus. Nature of the assay: Ex vivo TXA2 ([…]) antagonist activity was determined for U-46,619 induced aggregation (dose ratio) after 1 hr of oral dosing (1 mg/kg) in the rat. The class given is functional. The gist of the method:
as §1

The target of a further assay is T1, Prostacyclin synthase (Homo sapiens, UniProt Q16647).
T1 sequence (Q16647 whole entry): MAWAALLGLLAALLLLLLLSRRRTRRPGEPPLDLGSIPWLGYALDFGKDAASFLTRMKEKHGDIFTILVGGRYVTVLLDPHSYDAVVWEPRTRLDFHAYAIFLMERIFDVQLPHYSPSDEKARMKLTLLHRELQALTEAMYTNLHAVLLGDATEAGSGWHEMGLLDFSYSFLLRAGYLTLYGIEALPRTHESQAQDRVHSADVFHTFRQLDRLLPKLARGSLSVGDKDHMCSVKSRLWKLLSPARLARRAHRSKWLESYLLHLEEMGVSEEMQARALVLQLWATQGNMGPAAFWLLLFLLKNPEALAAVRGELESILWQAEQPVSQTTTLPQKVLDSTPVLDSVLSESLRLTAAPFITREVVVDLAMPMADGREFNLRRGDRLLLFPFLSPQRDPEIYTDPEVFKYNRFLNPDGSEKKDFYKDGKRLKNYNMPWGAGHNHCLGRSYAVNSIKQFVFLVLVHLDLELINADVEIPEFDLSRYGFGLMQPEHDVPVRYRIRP
The assay is described as follows: In vitro inhibition of Prostaglandin I2 synthase in cultured human endothelial cells.

The test system of assay [10] is Canis familiaris. The assay is described as follows: Ex vivo TXA2 ([…]) antagonist activity was determined for U-46,619 induced aggregation (dose ratio) after 2 hr of oral dosing (1 mg/kg) in the dog. The class given is functional, Canis lupus familiaris. The method in brief: as §3
Assay [11] relates to Canis familiaris. Nature of the assay: Ex vivo TXA2 ([…]) antagonist activity was determined for U-46,619 induced aggregation (dose ratio) after 8 hr of oral dosing (1 mg/kg) in the dog. The class given is functional, Canis lupus familiaris. The method in brief: as §3

As to `Cc1ccc(OC(C)(C)C2OCC(C/C=C\CCC(=O)O)C(c3cccnc3)O2)c([N+](=O)[O-])c1` (stereo in doubt; 7x), the Antagonist activity is recorded as above 23 in the assay on Rattus norvegicus [1]; above 522 with Canis familiaris [4]; above 1.4 in the assay on Canis familiaris [7]; above 21 in the assay with Rattus norvegicus [9]; above 506 in the assay on Canis familiaris [10]; above 506 with Canis familiaris [11]. For the same compound, the Inhibition in the assay on Rattus norvegicus [2] was determined as 79.3%; in the assay with Rattus norvegicus [3], 90.8%; in the assay on Rattus norvegicus [5], 61.8%; in the assay with Rattus norvegicus [6], 92.9%; in the assay on Rattus norvegicus [8] it was 38.8%. This compound gave an IC50 at Prostacyclin synthase of 28 µM.

For orientation: Inhibition means the percentage by which the read-out fell short of the control. For orientation: IC50 means the concentration that inhibits the measured activity by half. The low end stands for inhibition by little substance, the high end for a need for much substance.

The values are drawn from ChEMBL document CHEMBL1128245, “Dual-acting thromboxane receptor antagonist/synthase inhibitors: synthesis and biological properties of [2-substituted-4-(3-pyridyl)-1,3-dioxan-5-yl] alkenoic acids” (J Med Chem, 1995).
